Measurements: ChEMBL document CHEMBL3745663, “Identification of a novel class of quinoline-oxadiazole hybrids as anti-tuberculosis agents” (Bioorg Med Chem Lett, 2016)
Converted amounts (≈) assume the structure as drawn. Where a name gives a salt, the structure may show the parent alone.

Columns and labels:
[1] = Selectivity index, ratio of CC50 for human HepG2 cells to MIC for Mycobacterium tuberculosis H37Rv; assay type: toxicity, cell-based; settings: read-out: Selectivity Index
Method in brief: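 Index equals HepG2 CC50 (SRB assay, 10 to 80 µg/mL) divided by the REMA MIC against M. tuberculosis H37Rv (50 to 0.1 µg/mL).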

[2] = Cytotoxicity against human HepG2 cells after 48 hrs by SRB assay; assay type: cell-based
[3] = system: Mycobacterium tuberculosis; test: Antibacterial activity against Mycobacterium tuberculosis H37Rv after 7 days by resazurin microplate assay; assay type: functional; settings: 168 h
[4] = Metabolic stability in rat liver microsomes assessed as compound remaining at 10 uM after 60 mins by HPLC analysis; assay type: ADME; settings: read-out: Stability
Method in brief: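 Compound was incubated with rat liver microsomes and its disappearance followed over 60 minutes. Diazepam was the internal standard. The drug-to-internal-standard ratio was calculated at each time point to gauge how much compound remained.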

[5] = system: Mycobacterium tuberculosis; test: Antibacterial activity against Mycobacterium tuberculosis; assay type: functional

SMILES	selectivity ratio [1]	CC50 at 48 h [2] [µM]	MIC [3] [µM]	remaining at 1 h, 10 µM [4] [%]	MIC [5] [µM]
COc1ccc(-c2nc(/C=C/c3cc4ccccc4nc3OC)no2)cc1	> 1.57	> 220	> 140		
COc1nc2ccccc2cc1/C=C/c1noc(-c2ccccc2)n1	> 19.5	> 240	12.3 (≈ 4.05 µg/mL)		
COc1nc2ccccc2cc1/C=C/c1noc(-c2ccccc2C)n1	> 3.16	> 230	72.8 (≈ 25 µg/mL)		
COCc1nc(/C=C/c2cc3ccccc3nc2OC)no1	> 610	> 270	0.44 (≈ 0.131 µg/mL)	99	
COc1nc2ccccc2cc1/C=C/c1noc(-c2ccco2)n1	> 9.12	> 250	27.4 (≈ 8.75 µg/mL)		
COc1nc2ccccc2cc1/C=C/c1noc(COc2ccccc2)n1	> 330	> 220	0.67 (≈ 0.241 µg/mL)		
COc1nc2ccccc2cc1/C=C/c1noc(-c2ccc(F)cc2)n1	> 41	> 230	5.61 (≈ 1.95 µg/mL)		
COc1nc2ccccc2cc1/C=C/c1noc(-c2ccc(Br)cc2)n1	> 21.2	> 195	9.19 (≈ 3.75 µg/mL)		
COc1cccc(-c2nc(/C=C/c3cc4ccccc4nc3OC)no2)c1	> 2.1	> 220	105 (≈ 37.7 µg/mL)		
COc1nc2ccc(Br)cc2cc1[C@@H](c1ccccc1)[C@@](O)(CCN(C)C)c1cccc2ccccc12 [BEDAQUILINE]					0.1 (≈ 0.0556 µg/mL)
COc1nc2ccccc2cc1/C=C/c1noc(-c2ccc(C)cc2)n1	> 5.75	> 230	40 (≈ 13.7 µg/mL)		
COc1nc2ccccc2cc1/C=C/c1noc(-c2cccc(C)c2)n1	> 2.09	> 230	110 (≈ 37.8 µg/mL)		
COc1ccc(Cc2nc(/C=C/c3cc4ccccc4nc3OC)no2)cc1	> 535	> 215	0.4 (≈ 0.149 µg/mL)		
COc1nc2ccccc2cc1/C=C/c1noc(-c2cccnc2)n1	> 1.6	> 240	> 150		
NNC(=O)c1ccncc1 [ISONIAZID]			0.73 (≈ 0.1 µg/mL)		
COc1nc2ccccc2cc1/C=C/c1noc(/C=C/c2ccccc2)n1	> 35.5	> 225	6.33 (≈ 2.25 µg/mL)		
COc1nc2ccccc2cc1/C=C/c1noc(Cc2ccccc2)n1	> 520	> 230	0.44 (≈ 0.151 µg/mL)		
COc1nc2ccccc2cc1/C=C/c1noc(C)n1	> 285	> 300	1.05 (≈ 0.281 µg/mL)		
COc1cccc2c1C(=O)c1c(O)c3c(c(O)c1C2=O)C[C@@](O)(C(=O)CO)C[C@@H]3O[C@H]1C[C@H](N)[C@H](O)[C@H](C)O1 [DOXORUBICIN HYDROCHLORIDE]		127			
COc1nc2ccccc2cc1/C=C/c1noc(-c2cccc(Cl)c2)n1	> 2	> 220	> 110		
COc1nc2ccccc2cc1/C=C/c1noc(-c2ccccc2Br)n1	> 11.6	> 195	16.8 (≈ 6.86 µg/mL)		
COc1ccccc1-c1nc(/C=C/c2cc3ccccc3nc2OC)no1	> 31.6	> 220	6.96 (≈ 2.5 µg/mL)		
